Results as given in ChEMBL document CHEMBL1828628, “Discovery of a tetrahydroisoquinoline-based hydroxamic acid derivative (ZYJ-34c) as histone deacetylase inhibitor with potent oral antitumor activities” (J Med Chem, 2011).
Activity calls are given as the source filed them. No cut-off for these calls is given here.

Experiments:
Mus musculus [1] = test: Toxicity in human MDA-MB-231 cells xenografted BALB/c nu mouse assessed as signs of organ toxicity at 90 mg/kg, po qd for 19 days; type: organism-based; set-up: dose 90 mg/kg, route oral; conditions: in vivo, 456 h
[2] = Stability in artificial intestinal juice; type: physicochemical; conditions: simulated gi fluid
Mus musculus [3] = test: Toxicity in mouse H22 cells xenografted Kunming mouse assessed as change in body weight at 90 mg/kg, po qd for 19 days; type: organism-based; set-up: dose 90 mg/kg, route oral; conditions: in vivo, 456 h
[4] = Antiproliferative activity against human ES2 cells after 48 hrs by MTT assay; type: functional, cell-based; conditions: ES-2, 48 h
Method in brief: (§1)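 Cells kept in RPMI1640 with 10% FBS at 37 °C, 5% CO2. Cells were passaged into 96-well plates the day before dosing and left ≥4 h before compound addition. Exposure was 48 h, then 0.5% MTT for 4 h. Formazan was extracted with DMSO for 15 min and read at 570 nm. IC50 was derived from inhibition ratios; mean of three experiments.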

MDA-MB-231 = test: Cell cycle arrest in human MDA-MB-231 cells assessed as accumulation at G1 phase at 0.5 uM after 48 hrs using propidium iodide staining by flow cytometric analysis; type: functional, cell-based
Method in brief: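 MDA-MB-231 cells were seeded at 4 × 10^5 per well and incubated overnight, then treated for 48 h. Cells were fixed overnight in 70% ethanol phosphate buffer and washed twice with PBS. They were treated with DNase-free RNase A (1 mg/mL) for 30 min, then stained with propidium iodide for 30 min in the dark at room temperature. DNA content was read by FACScan flow cytometry.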

HCT-116 = test: Antitumor activity against human HCT116 cells xenografted in BALB/c nu mouse assessed as tumor growth inhibition at 90 mg/kg, po qd for 19 days relative to control; type: functional
Mus musculus [5] = test: Toxicity in human MDA-MB-231 cells xenografted BALB/c nu mouse assessed as change in body weight at 60 mg/kg, ip qd for 19 days; type: organism-based; set-up: dose 60 mg/kg, route intraperitoneal; conditions: in vivo, 456 h
Method in brief: (§2)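 Female BALB/c-nu mice, 5–6 weeks old, bearing subcutaneous right-flank xenografts. Mice were randomized 6 per group at about 100 mm3 tumor size. Dosing was oral or intraperitoneal for 19 days; controls received an equal volume of PBS containing DMSO. Body weight was monitored regularly during treatment, and tumors were measured by caliper every three days.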

Mus musculus [6] = test: Toxicity in human HCT116 cells xenografted BALB/c nu mouse assessed as change in body weight at 60 mg/kg, po qd for 19 days; type: organism-based, HCT-116; set-up: dose 60 mg/kg, route oral; conditions: in vivo, 456 h; method in brief: as §2
[7] = biological target: T1, Protein deacetylase HDAC6 (Homo sapiens, UniProt Q9UBN7); test: Inhibition of HDAC6 using Boc-Lys (acetyl)-AMC as substrate after 30 mins by fluorescence assay
T1 sequence (Q9UBN7 whole entry): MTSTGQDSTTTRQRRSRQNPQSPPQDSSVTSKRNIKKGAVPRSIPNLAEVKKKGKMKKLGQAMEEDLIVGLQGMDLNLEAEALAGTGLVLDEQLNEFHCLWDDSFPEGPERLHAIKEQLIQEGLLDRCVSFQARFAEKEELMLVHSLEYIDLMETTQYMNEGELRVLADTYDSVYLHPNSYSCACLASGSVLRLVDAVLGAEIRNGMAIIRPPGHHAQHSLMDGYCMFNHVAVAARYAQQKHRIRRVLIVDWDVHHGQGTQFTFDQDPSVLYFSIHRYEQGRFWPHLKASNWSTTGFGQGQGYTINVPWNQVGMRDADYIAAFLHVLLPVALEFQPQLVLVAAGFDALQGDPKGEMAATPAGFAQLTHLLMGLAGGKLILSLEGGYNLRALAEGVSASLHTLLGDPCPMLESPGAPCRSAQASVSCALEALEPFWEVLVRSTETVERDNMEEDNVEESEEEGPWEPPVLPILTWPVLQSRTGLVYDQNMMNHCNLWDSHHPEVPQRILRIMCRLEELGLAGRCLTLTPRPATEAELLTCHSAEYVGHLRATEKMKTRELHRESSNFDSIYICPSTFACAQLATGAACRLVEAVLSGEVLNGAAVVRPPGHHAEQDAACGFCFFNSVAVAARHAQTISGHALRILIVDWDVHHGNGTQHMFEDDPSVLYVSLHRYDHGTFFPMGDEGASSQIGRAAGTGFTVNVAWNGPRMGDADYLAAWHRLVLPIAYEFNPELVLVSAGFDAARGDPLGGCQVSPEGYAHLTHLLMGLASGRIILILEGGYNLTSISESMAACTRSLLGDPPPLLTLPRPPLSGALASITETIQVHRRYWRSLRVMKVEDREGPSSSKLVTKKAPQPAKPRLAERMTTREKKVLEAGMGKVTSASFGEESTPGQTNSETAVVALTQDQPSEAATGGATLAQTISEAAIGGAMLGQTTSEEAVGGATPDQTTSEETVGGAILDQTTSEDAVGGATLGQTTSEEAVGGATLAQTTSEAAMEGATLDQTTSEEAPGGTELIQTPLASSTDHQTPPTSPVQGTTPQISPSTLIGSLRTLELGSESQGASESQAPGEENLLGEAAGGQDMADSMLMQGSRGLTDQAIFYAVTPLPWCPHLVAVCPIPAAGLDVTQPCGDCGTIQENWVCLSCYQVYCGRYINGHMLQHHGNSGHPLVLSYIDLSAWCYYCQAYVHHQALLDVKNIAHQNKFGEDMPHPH
Method in brief: (§3)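 Enzyme (HeLa nuclear extract, HDAC6 or HDAC8) preincubated 5 min with a series of compound concentrations. Fluorogenic Boc-Lys(acetyl)-AMC substrate then added and incubated 37 °C for 30 min. Reaction stopped with developer containing trypsin and TSA, 20 min at 37 °C. Fluorescence read at ex 390/em 460 nm. Inhibition taken relative to control wells; IC50 from regression of concentration/inhibition data.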

Histone deacetylase 8 = biological target: T2, Histone deacetylase 8 (Homo sapiens, UniProt Q9BY41); test: Inhibition of HDAC8 using Boc-Lys (acetyl)-AMC as substrate after 30 mins by fluorescence assay; method in brief: as §3
T2 sequence (Q9BY41 whole entry): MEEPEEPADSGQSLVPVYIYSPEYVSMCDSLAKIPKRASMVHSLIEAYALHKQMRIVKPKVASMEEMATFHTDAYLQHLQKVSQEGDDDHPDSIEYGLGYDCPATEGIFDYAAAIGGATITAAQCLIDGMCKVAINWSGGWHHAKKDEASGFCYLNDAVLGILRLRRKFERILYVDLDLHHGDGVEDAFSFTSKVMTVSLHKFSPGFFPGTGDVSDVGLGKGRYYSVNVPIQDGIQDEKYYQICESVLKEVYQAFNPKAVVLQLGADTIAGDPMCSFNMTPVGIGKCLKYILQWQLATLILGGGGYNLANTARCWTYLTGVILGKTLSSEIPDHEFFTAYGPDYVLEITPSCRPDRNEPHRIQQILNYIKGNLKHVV

HeLa = test: Antiproliferative activity against human HeLa cells after 48 hrs by MTT assay; type: functional, cell-based; method in brief: as §1

- Stability [2]: Stable
- IC50 [7]: 0.056 µM
- IC50 (Histone deacetylase 8): 0.146 µM
- IC50 (HeLa): 56.1 µM
SMILES: CC[C@H](C)[C@H](NC(=O)CC(C)(C)C)C(=O)N1Cc2cc(OCC(=O)NO)ccc2C[C@H]1C(=O)Nc1ccc(OC)cc1
- Activity (Mus musculus [1]): Non-toxic
- Activity (Mus musculus [3]): Non-toxic
- IC50 [4]: 12.9 µM
- Activity (MDA-MB-231): Active
- T/C (HCT-116): 53%
- inhibition in vivo at 90 mg/kg (HCT-116; Mus musculus, HCT-116, 456 h, read-out: TGI): 59%
- Activity (Mus musculus [5]): Non-toxic
- Activity (Mus musculus [6]): Non-toxic
